Laboratory results reported in ChEMBL document CHEMBL5247575 (J Med Chem, 2018).

tested on: Klebsiella pneumoniae; test: Synergistic antibacterial activity against Klebsiella pneumoniae CAV 1543 producing OXA-48 assessed as cefepime MIC at 4 ug/ml by broth microdilution method; format: functional; details: dose 4 µg/ml

Row | SMILES | MIC
1 | O=C(NNC(=O)[C@@H]1CC[C@@H]2CN1C(=O)N2OS(=O)(=O)O)[C@@H]1CCCNC1 [ZIDEBACTAM] | ≤ 0.12 µg/mL

tested on: Klebsiella pneumoniae; test: Synergistic antibacterial activity against Klebsiella pneumoniae jefferson 1775 producing OXA-48 assessed as cefepime MIC at 8 ug/ml by broth microdilution method; format: functional; details: dose 8 µg/ml

Row | SMILES | MIC
2 | O=C(NNC(=O)[C@@H]1CC[C@@H]2CN1C(=O)N2OS(=O)(=O)O)[C@@H]1CCCNC1 [ZIDEBACTAM] | ≤ 0.12 µg/mL

tested on: Acinetobacter baumannii; test: Synergistic antibacterial activity against Acinetobacter baumannii PR474 producing OXA-23/24/40 assessed as cefepime MIC at 4 ug/ml by broth microdilution method; format: functional; details: dose 4 µg/ml

Row | SMILES | MIC
3 | O=C(NNC(=O)[C@@H]1CC[C@@H]2CN1C(=O)N2OS(=O)(=O)O)[C@@H]1CCCNC1 [ZIDEBACTAM] | 8 µg/mL

tested on: Klebsiella pneumoniae; test: Synergistic antibacterial activity against Klebsiella pneumoniae 440/1360 producing KPC-2 assessed as meropenem MIC at 4 ug/ml by broth microdilution method; format: functional; details: dose 4 µg/ml
Method in brief: (§1)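 Broth microdilution per CLSI guidelines, using custom frozen panels. […] Each partner drug was also tested alone. MICs were run in triplicate and the modal value is reported.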

Row | SMILES | MIC
4 | O=C(NNC(=O)[C@@H]1CC[C@@H]2CN1C(=O)N2OS(=O)(=O)O)[C@@H]1CCCNC1 [ZIDEBACTAM] | ≤ 0.12 µg/mL

tested on: Acinetobacter baumannii; test: Synergistic antibacterial activity against Acinetobacter baumannii PR448 producing OXA-23 assessed as cefepime MIC at 8 ug/ml by broth microdilution method; format: functional; details: dose 8 µg/ml
Method in brief: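 Broth microdilution per CLSI guidelines in frozen panels. Test compound held at fixed 8 mg/L while the partner β-lactam concentration was increased. Run in triplicate; modal MIC reported.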

Row | SMILES | MIC
5 | O=C(NNC(=O)[C@@H]1CC[C@@H]2CN1C(=O)N2OS(=O)(=O)O)[C@@H]1CCCNC1 [ZIDEBACTAM] | 8 µg/mL

tested on: Klebsiella pneumoniae; test: Synergistic antibacterial activity against Klebsiella pneumoniae 901/1860 producing KPC-3 assessed as cefepime MIC at 4 ug/ml by broth microdilution method; format: functional; details: dose 4 µg/ml

Row | SMILES | MIC
6 | O=C(NNC(=O)[C@@H]1CC[C@@H]2CN1C(=O)N2OS(=O)(=O)O)[C@@H]1CCCNC1 [ZIDEBACTAM] | ≤ 0.12 µg/mL

tested on: Klebsiella pneumoniae; test: Synergistic antibacterial activity against Klebsiella pneumoniae 1315/2198 producing KPC-3 assessed as meropenem MIC at 8 ug/ml by broth microdilution method; format: functional; details: dose 8 µg/ml; method in brief: as §1

Row | SMILES | MIC
7 | O=C(NNC(=O)[C@@H]1CC[C@@H]2CN1C(=O)N2OS(=O)(=O)O)[C@@H]1CCCNC1 [ZIDEBACTAM] | ≤ 0.12 µg/mL

tested on: Klebsiella pneumoniae; test: Synergistic antibacterial activity against Klebsiella pneumoniae NY BS producing OXA-232 assessed as meropenem MIC at 8 ug/ml by broth microdilution method; format: functional; details: dose 8 µg/ml

Row | SMILES | MIC
8 | O=C(NNC(=O)[C@@H]1CC[C@@H]2CN1C(=O)N2OS(=O)(=O)O)[C@@H]1CCCNC1 [ZIDEBACTAM] | ≤ 0.12 µg/mL

tested on: Klebsiella pneumoniae; test: Synergistic antibacterial activity against Klebsiella pneumoniae 1354/2241 producing KPC-3 assessed as cefepime MIC at 4 ug/ml by broth microdilution method; format: functional; details: dose 4 µg/ml; method in brief: as §1

Row | SMILES | MIC
9 | O=C(NNC(=O)[C@@H]1CC[C@@H]2CN1C(=O)N2OS(=O)(=O)O)[C@@H]1CCCNC1 [ZIDEBACTAM] | ≤ 0.12 µg/mL

tested on: Klebsiella pneumoniae; test: Synergistic antibacterial activity against Klebsiella pneumoniae 11978 producing OXA-48 assessed as cefepime MIC at 8 ug/ml by broth microdilution method; format: functional; details: dose 8 µg/ml; method in brief: as §1

Row | SMILES | MIC
10 | O=C(NNC(=O)[C@@H]1CC[C@@H]2CN1C(=O)N2OS(=O)(=O)O)[C@@H]1CCCNC1 [ZIDEBACTAM] | ≤ 0.12 µg/mL

tested on: Escherichia coli; test: Synergistic antibacterial activity against Escherichia coli DH10B transfected with pBC SK (-) KPC-2 assessed as cefepime MIC at 8 ug/ml by broth microdilution method; format: functional; details: dose 8 µg/ml

Row | SMILES | MIC
11 | O=C(NNC(=O)[C@@H]1CC[C@@H]2CN1C(=O)N2OS(=O)(=O)O)[C@@H]1CCCNC1 [ZIDEBACTAM] | ≤ 0.12 µg/mL

tested on: Acinetobacter baumannii; test: Synergistic antibacterial activity against ADC deleted Acinetobacter baumannii transfected with pWH1266 producing OXA-24/40 assessed as meropenem MIC at 8 ug/ml by broth microdilution method; format: functional; details: dose 8 µg/ml

Row | SMILES | MIC
12 | O=C(NNC(=O)[C@@H]1CC[C@@H]2CN1C(=O)N2OS(=O)(=O)O)[C@@H]1CCCNC1 [ZIDEBACTAM] | > 16 µg/mL

tested on: Pseudomonas aeruginosa; test: Synergistic antibacterial activity against Pseudomonas aeruginosa 795 assessed as meropenem MIC at 8 ug/ml by broth microdilution method; format: functional; details: dose 8 µg/ml

Row | SMILES | MIC
13 | O=C(NNC(=O)[C@@H]1CC[C@@H]2CN1C(=O)N2OS(=O)(=O)O)[C@@H]1CCCNC1 [ZIDEBACTAM] | 4 µg/mL

tested on: Acinetobacter baumannii; test: Synergistic antibacterial activity against Acinetobacter baumannii PR363 producing OXA-23 assessed as meropenem MIC at 8 ug/ml by broth microdilution method; format: functional; details: dose 8 µg/ml

Row | SMILES | MIC
14 | O=C(NNC(=O)[C@@H]1CC[C@@H]2CN1C(=O)N2OS(=O)(=O)O)[C@@H]1CCCNC1 [ZIDEBACTAM] | > 16 µg/mL

tested on: Klebsiella pneumoniae; test: Synergistic antibacterial activity against Klebsiella pneumoniae 1398/2291 producing KPC-3 assessed as cefepime MIC at 4 ug/ml by broth microdilution method; format: functional; details: dose 4 µg/ml; method in brief: as §1

Row | SMILES | MIC
15 | O=C(NNC(=O)[C@@H]1CC[C@@H]2CN1C(=O)N2OS(=O)(=O)O)[C@@H]1CCCNC1 [ZIDEBACTAM] | ≤ 0.12 µg/mL

tested on: Acinetobacter baumannii; test: Synergistic antibacterial activity against Acinetobacter baumannii PR319 producing OXA-23/24/40 assessed as meropenem MIC at 4 ug/ml by broth microdilution method; format: functional; details: dose 4 µg/ml

Row | SMILES | MIC
16 | O=C(NNC(=O)[C@@H]1CC[C@@H]2CN1C(=O)N2OS(=O)(=O)O)[C@@H]1CCCNC1 [ZIDEBACTAM] | > 16 µg/mL

tested on: Acinetobacter baumannii; test: Synergistic antibacterial activity against ADC deleted Acinetobacter baumannii transfected with pWH1266 producing OXA-24/40 assessed as cefepime MIC at 4 ug/ml by broth microdilution method; format: functional; details: dose 4 µg/ml

Row | SMILES | MIC
17 | O=C(NNC(=O)[C@@H]1CC[C@@H]2CN1C(=O)N2OS(=O)(=O)O)[C@@H]1CCCNC1 [ZIDEBACTAM] | 16 µg/mL

tested on: Klebsiella pneumoniae; test: Synergistic antibacterial activity against Klebsiella pneumoniae 440/1360 producing KPC-2 assessed as cefepime MIC at 4 ug/ml by broth microdilution method; format: functional; details: dose 4 µg/ml; method in brief: as §1

Row | SMILES | MIC
18 | O=C(NNC(=O)[C@@H]1CC[C@@H]2CN1C(=O)N2OS(=O)(=O)O)[C@@H]1CCCNC1 [ZIDEBACTAM] | ≤ 0.12 µg/mL
